“Also recorded” adds a separate entry of the source. Where two headings read alike, the source gives them in different places.
Legend:
human α2AAR [1] = target: T1, human α2AAR (Homo sapiens, UniProt P08913); assay: Gαi BRET G protein activation assay; assay type: cell-based
T1 sequence (P08913 1-465): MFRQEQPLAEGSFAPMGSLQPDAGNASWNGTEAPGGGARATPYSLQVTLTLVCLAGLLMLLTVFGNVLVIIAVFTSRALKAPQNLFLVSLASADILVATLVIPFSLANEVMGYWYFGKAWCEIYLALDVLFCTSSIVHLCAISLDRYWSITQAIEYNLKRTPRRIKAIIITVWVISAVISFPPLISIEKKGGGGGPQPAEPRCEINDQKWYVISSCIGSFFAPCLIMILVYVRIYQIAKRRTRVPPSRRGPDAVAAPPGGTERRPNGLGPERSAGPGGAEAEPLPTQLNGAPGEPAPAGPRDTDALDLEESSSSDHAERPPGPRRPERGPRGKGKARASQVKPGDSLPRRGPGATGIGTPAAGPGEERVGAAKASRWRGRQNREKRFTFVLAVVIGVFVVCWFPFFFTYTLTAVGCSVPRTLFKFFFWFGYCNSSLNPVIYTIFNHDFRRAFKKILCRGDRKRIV
Outline: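 HEK293T cells were co-transfected with α2AAR, Gαi1-RLucII, Gβ1 and Gγ2-GFP10. After 48 h the medium was replaced with PBS and cells were stimulated with ligand for 10 min at 37°C. Coelenterazine 400a (2.5 µM final) was added 5 min before reading. BRET was taken as acceptor/donor emission (515/410 nm) and normalised to buffer (0%) and maximal norepinephrine (100%). There were 3–17 experiments, each in duplicate. Receptor surface expression was checked by anti-FLAG ELISA.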

human α2AAR [2] = target: T1, human α2AAR; assay: ebBRET-based EMTA G protein and β-arrestin coupling panel; assay type: cell-based
Outline: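 ebBRET in HEK293SL cells transfected with premixed biosensor DNA plus α2AAR using PEI (3:1). DNA was 0.57 μg, or 1 μg total for G12/13, and cells were seeded at 3.5×10^4 cells/well for 48 h. Gα activation was read as translocation of RlucII-tagged effectors (p63-RhoGEF for Gq/11, Rap1-GAP for Gi/o, PDZ-RhoGEF for G12/13) to rGFP-CAAX. β-arrestin-1/2-RlucII was also read against rGFP-CAAX. Cells sat in Tyrode HEPES 1 h, then received increasing compound concentrations 10 min at 37°C, with 1 μM Prolume purple for the final 6 min.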

human α2AAR [3] = target: T1, human α2AAR; assay: Internalization assay with rGFP-CAAX and rGFP-FYVE biosensors; assay type: cell-based; conditions: for receptor internalization: both biosensors
Pharmacokinetics in mice = assay type: in vivo; conditions: 10-mg/kg i.v. and 30-mg/kg p.o.
Outline: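 C57BL/6 mice were dosed 10 mg/kg i.v. or 30 mg/kg p.o., with vehicle-dosed groups alongside. One analogue was formulated in 20% v/v HβCD in saline. Sparse sampling used three mice per time point (one for vehicle). Blood was drawn from the orbital sinus into K3EDTA under tribromoethanol (150 mg/kg i.p.), and plasma was spun at 4000 rpm, 10 min, 4°C. Brain was homogenised in ice-cold PBS. Samples were analysed by HPLC-MS/MS; values below LLOQ were set to zero.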

[4] = Metabolic stability in rat liver microsomes; assay type: in vitro ADME; conditions: male rat liver microsomes, 1 hour, 20 μM
Outline: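 Pooled male Sprague Dawley rat liver microsomes (0.25 mg protein per tube) were incubated with test compound or a positive control (20 µM final). Buffer was 50 mM Tris, 5 mM MgCl2, pH 7.4. Incubation was at 37°C on a rotating carousel.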

[5] = tested on: spared nerve injury (SNI) mice; assay: SNI model of neuropathic pain, mechanical; assay type: in vivo
Outline: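 Spared nerve injury: under isoflurane, two of the three sciatic nerve branches were ligated and transected distally, leaving the sural nerve intact. Testing was done 7–14 days after injury. Atipamezole (2 mg/kg i.p.) was given 15 min before s.c. agonist, and testing followed 30 min after agonist. Hindpaw thresholds were measured with von Frey filaments by the up-down method, by a blinded experimenter.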

naïve (uninjured) mice = assay: Mechanical withdrawal thresholds in naïve mice; assay type: in vivo; conditions: 5 mg/kg s.c.
Outline: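 Uninjured mice were habituated for 1 h in Plexiglas cylinders and tested 30 min after s.c. dosing. Hindpaw mechanical thresholds were found with von Frey filaments by the up-down method. The experimenter was blind to treatment, and animals were randomly assigned to compound or vehicle.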

mice [6] = assay: Tail flick; assay type: in vivo; conditions: tail flick 50°C, s.c.
Outline: (§1)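 WT and α2AAR D79N mice were habituated for 1 h in cylinders and tested 30 min after s.c. dosing. The tail was immersed in a 50°C water bath to measure heat sensitivity. The experimenter was blind to treatment.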

α2AAR D79N mutant mice = assay: Tail flick; assay type: in vivo; conditions: tail flick 50°C, versus WT
Outline: as §1

mice [7] = assay: Rotarod motor test; assay type: in vivo
Outline: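 Mice were first trained three times for 5 min on an accelerating rotating rod before any compound. They were then tested 30 min after s.c. dosing, with the experimenter blind to treatment.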

human α2BAR = target: T2, human α2BAR (Homo sapiens, UniProt P18089); assay: Radioligand binding, human α2BAR; conditions: read-out: Kd of radioligand; saturation, HEK293T membranes
T2 sequence (P18089 1-450): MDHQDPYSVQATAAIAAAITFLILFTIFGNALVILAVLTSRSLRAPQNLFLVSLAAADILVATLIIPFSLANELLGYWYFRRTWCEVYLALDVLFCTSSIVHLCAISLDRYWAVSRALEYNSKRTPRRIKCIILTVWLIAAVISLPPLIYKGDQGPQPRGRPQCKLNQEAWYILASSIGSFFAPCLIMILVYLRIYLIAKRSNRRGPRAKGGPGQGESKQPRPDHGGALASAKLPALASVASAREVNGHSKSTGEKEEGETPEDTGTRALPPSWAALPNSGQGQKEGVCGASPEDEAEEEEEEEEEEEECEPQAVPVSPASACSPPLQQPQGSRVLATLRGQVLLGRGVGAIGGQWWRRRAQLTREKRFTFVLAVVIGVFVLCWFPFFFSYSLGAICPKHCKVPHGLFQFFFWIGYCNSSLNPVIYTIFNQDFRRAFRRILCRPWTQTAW

murine α2AAR = target: T3, murine α2AAR (Mus musculus, UniProt Q01338); assay: Radioligand binding, murine α2AAR; conditions: read-out: Kd of radioligand; saturation, HEK293T membranes
T3 sequence (Q01338 1-465): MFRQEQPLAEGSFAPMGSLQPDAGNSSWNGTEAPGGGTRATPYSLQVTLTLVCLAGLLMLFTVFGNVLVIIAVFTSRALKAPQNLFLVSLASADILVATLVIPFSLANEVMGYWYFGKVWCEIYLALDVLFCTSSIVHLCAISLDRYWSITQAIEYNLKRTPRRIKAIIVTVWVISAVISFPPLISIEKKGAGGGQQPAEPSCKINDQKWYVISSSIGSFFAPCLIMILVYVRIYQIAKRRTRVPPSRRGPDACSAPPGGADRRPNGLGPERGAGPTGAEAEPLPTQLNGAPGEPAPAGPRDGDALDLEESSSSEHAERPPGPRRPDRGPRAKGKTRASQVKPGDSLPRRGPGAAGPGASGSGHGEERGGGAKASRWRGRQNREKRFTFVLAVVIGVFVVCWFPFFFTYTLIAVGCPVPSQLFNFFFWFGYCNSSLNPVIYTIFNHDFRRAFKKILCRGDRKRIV

human α2AAR [8] = target: T1, human α2AAR; assay: Radioligand binding, human α2AAR; conditions: read-out: Kd of radioligand; saturation, HEK293T membranes
human α2C = target: T4, human α2C (Homo sapiens, UniProt P18825); assay: Radioligand binding, α2C; conditions: read-out: Kd of radioligand; saturation, HEK293T membranes
T4 sequence (P18825 1-462): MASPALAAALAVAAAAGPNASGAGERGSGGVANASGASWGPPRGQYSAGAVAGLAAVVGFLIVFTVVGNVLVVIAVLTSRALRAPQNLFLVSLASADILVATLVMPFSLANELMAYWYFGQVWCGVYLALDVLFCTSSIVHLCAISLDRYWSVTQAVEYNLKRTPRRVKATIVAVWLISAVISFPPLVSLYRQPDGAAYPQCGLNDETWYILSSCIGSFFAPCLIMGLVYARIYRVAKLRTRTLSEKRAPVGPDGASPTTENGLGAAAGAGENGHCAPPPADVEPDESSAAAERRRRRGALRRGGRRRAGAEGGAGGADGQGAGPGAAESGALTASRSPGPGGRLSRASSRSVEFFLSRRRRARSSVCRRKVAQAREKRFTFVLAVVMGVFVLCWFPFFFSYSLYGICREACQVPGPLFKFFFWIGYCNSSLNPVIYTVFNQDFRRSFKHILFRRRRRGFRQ

[9] = target: α2AAR D128^3.32 mutant receptors (Homo sapiens, UniProt P08913, D128A); assay type: cell-based; conditions: D128^3.32A versus wild type
[10] = tested on: α2AAR D128^3.32 mutant receptors; assay type: cell-based, human
mice [11] = assay: Constipation assay; conditions: i.p.; morphine 10 mg/kg, dexmedetomidine 30 μg/kg, ‘9087 5 mg/kg; versus vehicle

Sequence of α2AAR D128^3.32 mutant receptors (Homo sapiens, UniProt P08913, D128A) (P08913 whole entry D128A): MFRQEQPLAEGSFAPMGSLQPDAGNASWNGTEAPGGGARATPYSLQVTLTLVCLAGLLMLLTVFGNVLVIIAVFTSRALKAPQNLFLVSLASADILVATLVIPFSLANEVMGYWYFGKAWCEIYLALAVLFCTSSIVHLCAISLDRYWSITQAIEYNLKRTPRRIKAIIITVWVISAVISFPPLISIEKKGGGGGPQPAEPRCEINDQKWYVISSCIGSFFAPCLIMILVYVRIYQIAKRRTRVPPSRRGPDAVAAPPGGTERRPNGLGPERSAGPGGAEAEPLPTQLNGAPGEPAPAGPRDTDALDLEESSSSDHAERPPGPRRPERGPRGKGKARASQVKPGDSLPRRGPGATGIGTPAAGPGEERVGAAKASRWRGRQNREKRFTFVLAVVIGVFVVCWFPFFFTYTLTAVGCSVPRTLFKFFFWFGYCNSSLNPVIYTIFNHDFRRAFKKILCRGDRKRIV

Compound: Clc1ccc2cccc(Nc3ccncc3)c2c1 [PS75]
- increased potency compared with ‘9087 (human α2AAR [1]; Gi activation): 11 fold
- Emax, Gi activation (human α2AAR [1]; Gαi BRET, % of norepinephrine response): 82%
- EC50 (human α2AAR [1]; abstract): 4.8 nM
- G protein and β-arrestin subtype signaling profile (human α2AAR [2]): preferentially activated Gi, Go, and Gz (Gi/o/z) signaling; also recorded: retained the preferential signaling through the Gi/o versus other G protein families and β-arrestins
- receptor internalization (human α2AAR [3]): negligible receptor internalization
- disappearance of α2AARs from the plasma membrane (human α2AAR [3]; α2AAR-RlucII/rGFP-CAAX biosensor): no effect
- relocalization of the receptors in endosomes (human α2AAR [3]; α2AAR-RlucII/rGFP-FYVE biosensor): marginal effect at the highest concentrations
- oral bioavailability (Pharmacokinetics in mice): fully bio-available
- metabolic stability [4]: remain largely unmodified
- effect of atipamezole on the agonist's effect ([5]; atipamezole 2 mg/kg i.p. 15 min before agonist): partially reversed
- effect on mechanical thresholds / allodynia ([5]; s.c.): completely reversed the mechanical hypersensitivity
- baseline mechanical withdrawal thresholds (naïve (uninjured) mice): did increase the mechanical thresholds
- withdrawal latencies (mice [6]): increased withdrawal latencies
- analgesia in D79N mutant mice (α2AAR D79N mutant mice): substantially decreases the analgesia
- reduction of analgesia in D79N mutant mice (α2AAR D79N mutant mice): > 50%
- motor impairment and sedation (mice [7]): did not have an effect on the rotarod test; also recorded: do not cause sedation or motor impairment at analgesic doses

Compound: COC1(C2=NCCN2)COc2ccccc2O1 (centres unmarked) [[^3H]RX82,1002]
- Kd (human α2BAR): 2.3 ± 0.52 nM
- Kd (murine α2AAR): 1.8 ± 0.61 nM
- Kd (human α2AAR [8]): 0.54 ± 0.024 nM
- Kd (human α2C): 0.58 ± 0.11 nM

Compound: Brc1c(NC2=NCCN2)ccc2nccnc12 [brimonidine]
- G protein and β-arrestin subtype signaling profile (human α2AAR [2]): strongly activated multiple additional G proteins and β-arrestins
- receptor internalization (human α2AAR [3]): comparable responses for both biosensors

Compound: Cc1cccc([C@H](C)c2cnc[nH]2)c1C [dexmedetomidine]
- G protein and β-arrestin subtype signaling profile (human α2AAR [2]): strongly activated multiple additional G proteins and β-arrestins
- receptor internalization (human α2AAR [3]): about half of this response
- Gi EC50 fold higher [9]: 170,000 fold
- Gi activation and β-arrestin recruitment on substitutions to D128^3.32 [10]: almost complete loss
- analgesia in D79N mutant mice (α2AAR D79N mutant mice): no longer induced analgesia in the mutant mice
- analgesia in D79N mutant mice (α2AAR D79N mutant mice; listed as DEX): substantially decreases the analgesia
- motor impairment and sedation (mice [7]): complete sedation; also recorded: full sedation
- motor impairment and sedation (mice [7]; listed as DEX): significant impairment and complete sedation at higher doses

Compound: CN1CC[C@]23c4c5ccc(O)c4O[C@H]2[C@@H](O)C=C[C@H]3[C@H]1C5 [morphine]
- analgesia in D79N mutant mice (α2AAR D79N mutant mice): does not affect; also recorded: not significantly altered by the mutation
- constipation, accumulated pellets over 6 hours (mice [11]): induced constipation

Compound: NC[C@H](O)c1ccc(O)c(O)c1 [norepinephrine]
- G protein and β-arrestin subtype signaling profile (human α2AAR [2]): strongly activated multiple additional G proteins and β-arrestins
- receptor internalization (human α2AAR [3]): comparable responses for both biosensors
- Gi activation and β-arrestin recruitment on substitutions to D128^3.32 [10]: almost complete loss
